p97 inhibitor = inhibitors of human p97 ATPase, primary screen, biochemical. recombinant p97 ATPase, Kinase-Glo ATP luminescence, 3 h. inhibition, % at 8 µM. hit rate 0.42% among 220,000; in the data active = inhibition above about 15%
RBBP9 inh = human RBBP9 inhibitors, primary screen, biochemical, fluorescence polarization, FP-Rh probe, HTS. Serine hydrolase RBBP9 (Homo sapiens), O75884. recombinant RBBP9. inhibition, % at 7.94 µM. hit rate 0.2% among 220,000. AID 1515, 2009;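 active = inhibition above the campaign mean of all tested compounds plus 3 SD, cut at about 14% in these data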
Target sequence (O75884 whole entry, looked up): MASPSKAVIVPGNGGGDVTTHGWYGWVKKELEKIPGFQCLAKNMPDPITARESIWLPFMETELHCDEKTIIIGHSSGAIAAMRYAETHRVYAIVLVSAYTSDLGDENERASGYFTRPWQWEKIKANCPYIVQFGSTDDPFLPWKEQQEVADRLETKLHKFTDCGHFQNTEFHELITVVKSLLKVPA
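System: RBBP9 protein / Buffer or medium: Tris/NaCl buffer pH 8.0 with 0.1% Pluronic / Probe or stimulus: Serine-hydrolase probe FP-Rh, 375 nM pre-mixing / Dosing: 7.94 µM single dose, 0.794% DMSO / Times: enzyme-compound preincubation 30 min, then probe labeling 45 min, 25 °C / Technique: fluorescence polarization (mP), excitation 525 nm, emission 598 nm / Replication: singlicate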
Redox H2O2 prof = compounds producing H2O2 with reducing agent – biochemical, NIH compound library profiling, artefact control for MLSCN library redox annotation, primary screen; activation, % at 10 µM; AID 878, 2007; DTT-dependent redox cycling H2O2, phenol red/HRP absorbance; 100% = 100 µM peroxide control, 0% = buffer; hit rate 0.03% among 200,000;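 active = activation of at least 50% relative to the plate's high and low controls in the primary single-dose screen; inactive = activation below 50%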;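 note: compound incubated with DTT at 0.8 mM final as the reducing agent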
Arbovirus inh = antivirals against arbovirus infection, primary screen, cell-based, full library, 10K replicate subset; arbovirus infection cell-based antiviral screen; inhibition, % at 10 µM; hit rate 0.37% among 200,000; AID 1251, 2008; in the data active = inhibition above about 30%
Wee1 degr inh = Wee1 degradation inhibitors, primary screen, cell-based, HeLa, Wee1K328M-luciferase, luminescence | hit rate 1.2% among 220,000 | Wee1-like protein kinase (Homo sapiens), P30291 | reporter increase, % at 5 µM | HeLa Luc-Wee1K328M stability; 100% = proteasome inhibitor MG132 effect;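 active = activation above the mean of all tested compounds plus 3 SD, set per screening run, cut at about 8.8% in these data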;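 note: cells exposed to compound for 20 h before luminescence read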
PKD1 kinase inh = inhibitors of human PKD1 kinase, biochemical, fluorescence polarization. Serine/threonine-protein kinase D1 (Homo sapiens), Q15139. PKD1 kinase fluorescence polarization assay. inhibition, % (test concentration not listed). hit rate 0.056% among 200,000. AID 797, 2007; in the data active = inhibition above about 50%
Wee1 degr conf = Wee1 degradation inhibitors, confirmation, cell-based, HeLa, Wee1K328M-luciferase, luminescence, triplicate; shares compounds with Wee1 degr inh; HeLa Luc-Wee1K328M degradation; vehicle 0%, proteasome-blocked wells 100%; activation, % at 5 µM; hit rate 4% among 1,100; AID 1410, 2008; in the data active = activation above about 8.9%
A number is an active result; - = inactive; . = no result shown. Hits are enriched below; roughly 2.2% of the tested compounds scored in any of these assays.

SMILES	p97 inhibitor	RBBP9 inh	Redox H2O2 prof	Arbovirus inh	Wee1 degr inh	PKD1 kinase inh	Wee1 degr conf
CC(C)=NNc1nc2c(c(=O)n(C)c(=O)n2C)n1CCc1ccccc1	-	-	-	-	-	-	.
NS(=O)(=O)c1ccc(CCNC(=O)c2cc(-c3cccs3)nc3ccccc23)cc1	-	-	-	-	12.4	-	-
Cc1ccccc1-n1cc(-c2ccc(Br)cc2)nc1SCC(N)=O	-	-	.	.	13.2	.	-
O=C(c1cc(=O)[nH]c2ccccc12)N1CCN(c2ccc([N+](=O)[O-])cc2)CC1	-	-	.	.	59	.	-
CC(C)CC(=O)Nc1ccc(-c2nc3ccccc3c(=O)[nH]2)cc1	-	-	-	-	13.4	-	-
Cc1ccc(-c2cn(-c3ccccc3)c(SCC(N)=O)n2)cc1C	-	-	-	-	-	-	.
COC(=O)C(C(=O)Nc1nc2ccccc2s1)C1CCCC1 (stereo unspecified)	-	-	-	-	-	-	.
COC(=O)CSc1nnc(CNC(=O)c2ccco2)n1-c1ccc(F)cc1	-	-	-	-	-	-	.
CCOCCn1c(CN2CCN(c3ccccc3)CC2)nc2c1c(=O)n(C)c(=O)n2C	-	-	-	.	11	-	-
C/C(=N\NC(N)=S)C1(C)CC2(CC(C)(C)OC2=O)C(=O)O1 (stereo unspecified)	-	-	.	.	-	.	.
COc1ccc(OC)c(S(=O)(=O)n2ccnc2C)c1	-	-	-	-	-	-	.
Cc1ccc2nc(-c3ccc(NC(=O)c4ccco4)cc3)[nH]c2c1	-	-	-	-	29	-	-
O=C(NCc1ccc2c(c1)OCO2)c1cc(=O)[nH]c2ccccc12	-	-	.	.	-	.	.
Cc1nnc(SCCn2c(N3CCC(Cc4ccccc4)CC3)nc3c2c(=O)[nH]c(=O)n3C)s1	-	-	.	-	-	.	.
CC(C)(C)c1ccc(OCCCC(=O)N2CCOCC2)cc1	-	-	-	-	-	-	.
Cc1csc(SCC(=O)Nc2cc(S(=O)(=O)N3CCCC3)ccc2Cl)n1	-	-	-	-	12.6	-	-
Cn1cccc1C(=O)C(=O)Nc1ccc(F)c(F)c1	-	-	-	-	-	-	.
O=C(c1cccc(C(F)(F)F)c1)C1CCCN(Cc2ccc(OCCO)cc2)C1 (stereo unspecified)	-	-	-	-	13	-	-
Cc1ccc2nc(NC(=O)C(NS(=O)(=O)c3cccc4nsnc34)C(C)C)sc2c1 (stereo unspecified)	-	-	-	-	-	-	.
CCn1c(N)nc2c1c(=O)n(C)c(=O)n2C	-	-	-	-	-	-	.
O=C(COc1ccccc1[N+](=O)[O-])NNC(=O)Nc1cccc2ccccc12	-	-	-	-	16.0	-	-
CCC(=O)OCC(=O)c1cc(C)n(-c2ccc(Br)cc2)c1C	-	-	-	-	-	-	.
Cc1ccccc1OCc1nc2ccccc2c(=O)n1/N=C/c1cn[nH]c1-c1ccccc1	-	-	-	-	10.9	-	-
CCn1c(COc2ccc(Cl)cc2)nnc1SCc1nc2ccccc2[nH]1	-	-	-	-	-	-	.
Cc1ccccc1N1CCN(c2ccc(NC(=O)C3CCCCC3C(=O)O)cc2)CC1 (stereo unspecified)	-	-	-	-	-	-	.
SMILES	p97 inhibitor	RBBP9 inh	Redox H2O2 prof	Arbovirus inh	Wee1 degr inh	PKD1 kinase inh	Wee1 degr conf
O=C(NCc1ccc(Cl)cc1)C(=O)Nc1nccs1	-	-	-	-	-	-	.
Cc1ccc2c(COC(=O)c3n[nH]c4ccccc34)cc(=O)oc2c1	-	-	-	-	13.9	-	-
O=C(c1ccc(Cl)cc1)C1CCCN(C(=O)c2csnn2)C1 (stereo unspecified)	-	-	-	-	16	-	-
CC(=O)NC1=NN(C(C)=O)C(c2ccc(C)cc2)S1 (stereo unspecified)	-	-	-	-	12.0	-	-
N#CC1=C(N)NC(SCC(=O)Nc2ccccc2)=C(C#N)C12CCCC2	-	-	-	-	-	-	.
CN(C)c1ccc(C2N(C(=O)N3CCOCC3)CCN2S(=O)(=O)c2ccccc2)cc1 (stereo unspecified)	-	-	-	-	-	-	.
Cc1cccc2c(CC(=O)Nc3ccccc3)noc12	-	-	-	-	13	-	-
CSC(=S)NCc1cccnc1	-	-	-	-	-	-	.
COc1cc(C)c(C)cc1S(=O)(=O)N1CCN(Cc2ccccc2)CC1	-	-	-	-	14.4	-	-
CCOc1ccc(CC(=O)C2=C(N3CCOCC3)CC(C)(C)CC2=O)cc1OCC	-	-	-	-	-	-	.
O=C(CCSc1ccccc1)NC(=O)COC(=O)c1ccc(OC(F)F)cc1	-	-	-	-	-	-	.
CCc1ccc2[nH]c(C(=O)Nc3ccc4c(c3)OCO4)cc2c1	-	-	.	.	-	.	.
CCCCn1c(N2CCC(Cc3ccccc3)CC2)nc2c1c(=O)[nH]c(=O)n2C	-	-	-	-	13	-	-
Cc1cc(-c2nn(-c3ccccc3F)cc2CN(C)CC(O)CO)c(C)s1 (stereo unspecified)	-	-	-	-	12.9	-	-
Cc1cc(CN2CCCC(CO)(Cc3cccc(Cl)c3)C2)n[nH]1 (stereo unspecified)	-	-	-	-	14	-	-
CCOC(=O)C(C(=O)OCC)N(C#N)c1nc(N(C)C)nc(N(C)C)n1	-	-	-	-	-	-	.
CCCCNc1c2c(nc3c(-c4ccccc4)c(C)nn13)CCC2	-	-	-	-	13	-	-

Screens (PubChem)
